Converted amounts (≈) assume the structure as drawn. The source made the active and inactive calls. The calls are words filed in the database; no cut-off is given here.

The source of these data is ChEMBL document CHEMBL1123149, “Synthesis and antineoplastic evaluations of 5,8-bis[(aminoalkyl)amino]-1-azaanthracene-9,10-diones” (1985).

One assay deals with L1210. Description: In vitro growth inhibitory effect against L1210 murine leukemia cells was determined. Type of assay: functional. To be noted: Mus musculus, read-out: ID50 (the source's name). The gist of the method:
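L1210 cells, 10^5 cells/tube in 4 mL, exposed continuously 96 h to drug added in Me2SO (≤40 μL per culture) at final 0.01, 0.1 and 10 μg/mL, triplicate.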

The subject of assay [1] is Mus musculus. Description: Activity against L1210 leukemia cells was studied in mice at 100 mg/kg and determined as MST(treated)/MST(control) x100; Toxic. The assay is classed as functional, organism-based. On the set-up: dose 100 mg/kg.
In assay [2] the test system is Mus musculus. Description: Activity against L1210 leukemia cells was studied in mice at 100 mg/kg and determined as MST(treated)/MST(control) x100; Inactive. Type of assay: functional, organism-based. On the set-up: dose 100 mg/kg.
Assay [3] relates to Mus musculus. Description: Activity against L1210 leukemia cells was studied in mice at 25 mg/kg and determined as MST(treated)/MST(control) x100. Type of assay: functional.
For assay [4], the system named is Mus musculus. Description: Activity against L1210 leukemia cells was studied in mice at 50 mg/kg and determined as MST(treated)/MST(control) x100. Type of assay: functional.
In assay [5] the test system is Mus musculus. Nature of the assay: Activity against L1210 leukemia cells was studied in mice at 15 mg/kg and determined as MST(treated)/MST(control) x100. Type of assay: functional.
The test system of assay [6] is Mus musculus. Description: Activity against L1210 leukemia cells was studied in mice at 30 mg/kg and determined as MST(treated)/MST(control) x100. The assay is classed as functional.

One may read the T/C as the ratio of treated to control. Turning to `CCN(CC)CCNc1ccc(NCCN(CC)CC)c2c1C(=O)c1cccnc1C2=O`, in the assay with L1210, the IC50 came out at 2.4 µg/mL (≈ 5.48 µM). The T/C entry in the assay on Mus musculus [1] was “Toxic”.
For `O=C1c2cccnc2C(=O)c2c(O)ccc(O)c21`, the IC50 with L1210 stood at 0.18 µg/mL (≈ 0.746 µM). Further, the T/C result with Mus musculus [2] was “inactive”.
On to `CC(=O)NCCNc1ccc(NCCNC(C)=O)c2c1C(=O)c1cccnc1C2=O`, for which the IC50 with L1210 was over 10 µg/mL.
Take `CCN(CC)CCNc1ccc(NCCN(CC)CC)c2c1C(=O)c1ccccc1C2=O`: the IC50 in the assay with L1210 came out at 0.3 µg/mL (≈ 0.687 µM).
On to `CN(C)CCNc1ccc(NCCN(C)C)c2c1C(=O)c1cccnc1C2=O`, for which the IC50 with L1210 turned out to be 0.16 µg/mL (≈ 0.419 µM). Further, the T/C in the assay with Mus musculus [3] worked out at 120%; in the assay with Mus musculus [4], 130%.
Regarding `CN(C)CCCNc1ccc(NCCCN(C)C)c2c1C(=O)c1cccnc1C2=O`, in the assay with L1210, the IC50 was determined as 1.7 µg/mL (≈ 4.15 µM).
Take `CN(C)CCNc1ccc(NCCN(C)C)c2c1C(=O)c1ccccc1C2=O`: in the assay with L1210, the IC50 was 0.08 µg/mL (≈ 0.21 µM). The T/C in the assay with Mus musculus [5] was determined as 117%; in the assay on Mus musculus [6], 150%.
